The source made the active and inactive calls. No cut-off for these calls is given here.
Legend:
[1] = target: T1, Cathepsin K (Mus musculus) (UniProt P55097); experiment: Inhibition of cathepsin K in mouse Primary chondrocytes derived after 2 passages at 1 uM after 24 hrs by Coomassie blue staining-based zymography assay; assay type: cell-based
T1 sequence (whole entry): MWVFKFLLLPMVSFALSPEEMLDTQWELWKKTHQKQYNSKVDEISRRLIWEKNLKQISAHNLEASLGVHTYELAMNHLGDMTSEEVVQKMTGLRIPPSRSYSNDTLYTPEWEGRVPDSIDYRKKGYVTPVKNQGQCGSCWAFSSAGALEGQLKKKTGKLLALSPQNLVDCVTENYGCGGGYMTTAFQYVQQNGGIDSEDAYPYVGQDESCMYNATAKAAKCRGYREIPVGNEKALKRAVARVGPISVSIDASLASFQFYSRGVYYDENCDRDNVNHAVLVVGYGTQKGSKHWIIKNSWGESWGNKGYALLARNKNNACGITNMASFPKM
Summary of the method: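 Chondrocyte lysates in pH 7.5 extraction buffer. Equal protein resolved on 12% SDS gels containing 2 mg/mL gelatin. Renatured in Tris/glycerol, then developed in pH 6.0 100 mM sodium phosphate with 1 mM EDTA and 2 mM DTT. After 30 min, buffer exchanged for fresh buffer with 0.1% DMSO ± inhibitor for 24 h at 37 °C. Coomassie stain and destain; lysis zones indicate activity.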

[2] = target: T1, Cathepsin K (Mus musculus); experiment: Inhibition of cathepsin K in mouse Primary chondrocytes derived after 2 passages at 0.1 to 1 uM using Z-GPR-4MbetaNA as substrate by fluorescence assay relative to control; assay type: cell-based
Summary of the method: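 Lysates of passaged primary chondrocytes in zymography extraction buffer. Incubated with Z-GPR-4MβNA (1 mg/mL), and released 4MβNA captured with 10 μM 5-nitrosalicylaldehyde. Fluorescence read at ex 488/em 525 nm, at least three reads per condition. Activity taken as (control − sample fluorescence) normalized to Bradford protein. Three independent experiments in triplicate.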

[3] = target: 72 kDa type IV collagenase (Mus musculus) (UniProt P33434); experiment: Inhibition of MMP2 in mouse Primary chondrocytes derived after 2 passages at 1 uM after 24 hrs by Coomassie blue staining-based zymography assay; assay type: cell-based
Summary of the method: (§1)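 Gelatin zymography of extracellular medium from primary mouse chondrocytes. Medium collected in pH 7.5 Tris/EGTA/Triton extraction buffer, and equal protein run on 8% SDS gels with 1.2 mg/mL gelatin. Renatured in Tris/20% glycerol (2 × 45 min), then pH 7.4 Tris/NaCl/5 mM CaCl2 buffer. After 30 min, fresh buffer with 0.1% DMSO ± inhibitor for 24 h at 37 °C. Coomassie stained; clear bands scored. Triplicate.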

[4] = target: Matrix metalloproteinase-9 (Mus musculus) (UniProt P41245); experiment: Inhibition of MMP9 in mouse Primary chondrocytes derived after 2 passages at 1 uM after 24 hrs by Coomassie blue staining-based zymography assay; assay type: cell-based; summary of the method: as §1
[5] = organism: Mus musculus; experiment: Inhibition of aggrecanase in mouse Primary chondrocytes derived after 2 passages assessed as effect on measuring sGAG content at 1 uM by Alcian blue staining-based assay; assay type: cell-based
Summary of the method: (§2)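 Passaged primary chondrocytes cultured ± inhibitor. Washed in PBS, fixed in 4% formaldehyde for 30 min at RT, then stained 30 min with 1% Alcian blue in 0.1 N HCl. Dye extracted with 33% isopropanol in 4.0 mol/L GnCl and A595 measured. Three independent experiments in triplicate.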

[6] = test system: MG-63; experiment: Cytotoxicity against human MG63 cells assessed as reduction in cell viability at 0.001 to 5 uM after 3 days by MTT assay; assay type: cell-based; details: mg-63, 72 h
Summary of the method: (§3)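 Cells plated at 60000/well (primary chondrocytes from epiphyseal cartilage of 5-6 day-old SWISS mice) or 100 000/well (MG-63, MOVAS cell lines). Grown in DMEM with 10% FBS plus penicillin/streptomycin, with or without inhibitor, for 3 days up to confluence. MTT 0.125 mg/mL final for 4 h, then DMSO solubilization and A570 read. Normalized to 0.1% DMSO control as 100%. Three sample pools, each in triplicate (n = 9).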

[7] = target: Cathepsin S (Homo sapiens, UniProt P25774); experiment: Inhibition of recombinant human cathepsin S expressed in Escherichia coli
[8] = organism: Mus musculus; experiment: Inhibition of aggrecanase in mouse Primary chondrocytes derived after 0 passages assessed as effect on measuring sGAG content at 1 uM by Alcian blue staining-based assay; assay type: cell-based
[9] = organism: Mus musculus; experiment: Inhibition of aggrecanase in mouse Primary chondrocytes derived after 1 passages assessed as effect on measuring sGAG content at 1 uM by Alcian blue staining-based assay; assay type: cell-based; summary of the method: as §2
[10] = target: Procathepsin L (Homo sapiens, UniProt P07711); experiment: Inhibition of human liver cathepsin L
[11] = target: T2, Cathepsin K (Homo sapiens, UniProt P43235); experiment: Inhibition of recombinant His-tagged human cathepsin K expressed in Escherichia coli
T2 sequence (P43235 whole entry): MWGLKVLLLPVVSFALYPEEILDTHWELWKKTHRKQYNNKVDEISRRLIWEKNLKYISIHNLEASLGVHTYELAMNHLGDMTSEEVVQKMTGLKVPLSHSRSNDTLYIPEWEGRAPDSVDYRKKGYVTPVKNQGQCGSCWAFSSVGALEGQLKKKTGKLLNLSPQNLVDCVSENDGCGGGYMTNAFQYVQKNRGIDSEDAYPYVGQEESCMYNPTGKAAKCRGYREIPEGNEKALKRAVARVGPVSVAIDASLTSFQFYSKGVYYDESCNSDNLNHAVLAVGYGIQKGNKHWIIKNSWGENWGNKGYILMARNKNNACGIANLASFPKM

[12] = Cytotoxicity against mouse Primary chondrocytes assessed as reduction in cell viability at 0.001 to 5 uM after 3 days by MTT assay; details: 72 h; summary of the method: as §3
[13] = Cytotoxicity against mouse MOVAS1 cells assessed as reduction in cell viability at 0.001 to 5 uM after 3 days by MTT assay; assay type: cell-based; details: 72 h; summary of the method: as §3

Procathepsin L, sequence (P07711 whole entry): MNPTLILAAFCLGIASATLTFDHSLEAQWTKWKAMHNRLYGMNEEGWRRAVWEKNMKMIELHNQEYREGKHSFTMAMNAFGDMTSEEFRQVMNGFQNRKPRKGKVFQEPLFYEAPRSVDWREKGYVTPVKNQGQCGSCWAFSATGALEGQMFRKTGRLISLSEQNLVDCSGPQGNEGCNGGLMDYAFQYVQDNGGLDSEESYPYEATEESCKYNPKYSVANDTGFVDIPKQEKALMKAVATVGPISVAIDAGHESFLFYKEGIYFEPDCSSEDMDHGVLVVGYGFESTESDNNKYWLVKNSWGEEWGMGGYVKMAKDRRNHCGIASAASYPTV
Cathepsin S, sequence (P25774 whole entry): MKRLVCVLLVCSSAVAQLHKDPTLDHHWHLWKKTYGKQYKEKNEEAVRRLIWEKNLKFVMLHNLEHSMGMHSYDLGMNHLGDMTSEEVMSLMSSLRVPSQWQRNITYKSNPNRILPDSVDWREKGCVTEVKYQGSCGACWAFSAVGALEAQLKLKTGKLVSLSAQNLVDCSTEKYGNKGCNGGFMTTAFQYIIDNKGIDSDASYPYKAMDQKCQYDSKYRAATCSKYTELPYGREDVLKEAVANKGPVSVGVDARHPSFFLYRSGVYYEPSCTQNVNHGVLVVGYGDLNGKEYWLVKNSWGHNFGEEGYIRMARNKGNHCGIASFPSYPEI
Matrix metalloproteinase-9 (Mus musculus), sequence (P41245 whole entry): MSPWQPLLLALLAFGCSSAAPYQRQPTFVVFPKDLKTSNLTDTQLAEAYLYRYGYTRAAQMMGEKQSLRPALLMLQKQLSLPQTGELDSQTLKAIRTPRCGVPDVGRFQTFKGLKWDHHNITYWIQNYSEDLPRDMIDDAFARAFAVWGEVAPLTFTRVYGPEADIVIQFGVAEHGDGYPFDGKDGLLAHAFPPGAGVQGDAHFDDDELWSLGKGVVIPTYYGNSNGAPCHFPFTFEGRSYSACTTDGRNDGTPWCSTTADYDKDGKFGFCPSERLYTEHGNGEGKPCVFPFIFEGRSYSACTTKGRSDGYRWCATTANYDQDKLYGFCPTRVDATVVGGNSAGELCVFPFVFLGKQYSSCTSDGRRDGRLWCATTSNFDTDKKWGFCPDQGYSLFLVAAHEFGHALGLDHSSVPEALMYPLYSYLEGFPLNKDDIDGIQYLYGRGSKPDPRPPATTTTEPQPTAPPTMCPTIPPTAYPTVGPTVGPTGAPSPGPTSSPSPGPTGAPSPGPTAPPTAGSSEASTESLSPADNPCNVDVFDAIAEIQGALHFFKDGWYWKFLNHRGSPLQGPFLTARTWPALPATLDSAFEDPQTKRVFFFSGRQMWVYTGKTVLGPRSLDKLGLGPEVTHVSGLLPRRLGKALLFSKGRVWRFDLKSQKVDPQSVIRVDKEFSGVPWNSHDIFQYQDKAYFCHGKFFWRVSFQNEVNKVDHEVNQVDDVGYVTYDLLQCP
72 kDa type IV collagenase (Mus musculus), sequence (P33434 whole entry): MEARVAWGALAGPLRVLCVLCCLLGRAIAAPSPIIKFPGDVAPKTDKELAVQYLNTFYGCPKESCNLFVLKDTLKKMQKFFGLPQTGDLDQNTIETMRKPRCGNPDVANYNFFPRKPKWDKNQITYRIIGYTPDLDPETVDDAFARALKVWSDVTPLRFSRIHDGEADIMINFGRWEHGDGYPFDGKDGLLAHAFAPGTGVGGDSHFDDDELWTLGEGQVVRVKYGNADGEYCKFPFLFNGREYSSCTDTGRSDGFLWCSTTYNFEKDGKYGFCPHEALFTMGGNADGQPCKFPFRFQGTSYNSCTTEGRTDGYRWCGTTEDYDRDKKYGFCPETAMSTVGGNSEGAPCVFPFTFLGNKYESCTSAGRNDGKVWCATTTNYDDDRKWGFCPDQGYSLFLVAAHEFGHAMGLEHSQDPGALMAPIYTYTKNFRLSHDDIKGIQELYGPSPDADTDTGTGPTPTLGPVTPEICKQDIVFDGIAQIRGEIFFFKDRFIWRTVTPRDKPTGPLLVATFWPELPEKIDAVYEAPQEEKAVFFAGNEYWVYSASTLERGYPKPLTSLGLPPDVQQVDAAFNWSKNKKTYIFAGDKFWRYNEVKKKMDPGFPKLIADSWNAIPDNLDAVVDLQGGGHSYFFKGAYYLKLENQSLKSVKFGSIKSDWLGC

inhibition [1] | inhibition [2] [%] | inhibition [3] | inhibition [4] | inhibition [5] | IC50 [7] [nM] | Ki [7] [nM] | inhibition [8] | inhibition [9] | IC50 [10] [nM] | Ki [10] [nM] | IC50 [11] [nM] | Ki [11] [nM] | SMILES | Activity [6] | Activity [12] | Activity [13]
Active | 19 to 30 | inactive | inactive | – | – | – | – | – | – | – | – | – | CC(C)(F)C[C@H](N[C@@H](c1ccc(-c2ccc(S(C)(=O)=O)cc2)cc1)C(F)(F)F)C(=O)NC1(C#N)CC1 | – | – | –
Active | 30 to 40 | inactive | inactive | inactive | 1020 | 735 | inactive | inactive | 2710 | 406 | 15 | 7.21 | CC(C)CC(C(=O)N(C)N(C)C#N)c1cccc(-c2ccc(S(C)(=O)=O)cc2)c1 (racemic) | Non-Toxic | Non-Toxic | Non-Toxic

From ChEMBL document CHEMBL4368938, “Design, synthesis and biological evaluation of inhibitors of cathepsin K on dedifferentiated chondrocytes” (Bioorg Med Chem, 2019)
